The values below come from ChEMBL document CHEMBL4725347, “Discovery of a Monoiodo Aza-BODIPY Near-Infrared Photosensitizer: in vitro and in vivo Evaluation for Photodynamic Therapy” (J Med Chem, 2020).

Active and inactive are the calls of the source. The rule behind the calls is not given here. Bounds are passed on as bounds.

In one data set the test system is SW480. Kind of data set: Phototoxicity against human SW480 cells assessed as reduction in cell viability preincubated for 3 hrs followed by 54 J/cm2 light irradiation and measured after 24 hrs by MTT assay. It is filed as functional, cell-based. Conditions: SW480, light or radiation study. In a few lines:
(§1)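 PS formulated in PBS containing Cremophor EL/1,2-propanediol (10:3, v:v) after THF removal, filtered, with concentration confirmed by UV-Vis. Cells were grown in DMEM with 10% FBS and seeded at 3×10^3 per well overnight. They were incubated with PS for 3 h, irradiated at λ > 590 nm, kept 24 h at 37 °C, then given MTT (0.5 mg/mL, 4 h) with DMSO solubilization and A490 read-out.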
(Formazan colour is commonly taken as a measure of viable cells.)

A short description of data set [1]: Drug uptake in human HeLa cells xenografted Balb/c nu/nu mouse kidney at 2 mg/kg, iv measured within 1 hr by fluorescence imaging analysis. Conditions: in vivo. It is filed as ADME, organism-based. In a few lines: (§2)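 Female Balb/c nu/nu mice bore subcutaneous HeLa tumors (5×10^6 cells, right back) and received 2 mg/kg via tail vein. Living mice were imaged under isoflurane at time points (ex 680/em 720 nm, 1 s exposure). At set times mice were euthanized and heart, liver, spleen, lungs, kidneys and tumor imaged ex vivo; ROI quantified, mean ± SD, n = 3.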

Data set [2] in a line: Drug uptake in human HeLa cells xenografted Balb/c nu/nu mouse liver at 2 mg/kg, iv measured within 1 hr by fluorescence imaging analysis. In kind it is ADME, organism-based. Conditions: in vivo. In a few lines:
as §2

Data set [3] in a line: Absorption property of the compound in PBS containing 1% Cremophor EL/1,2-propanediol (10:3, v:v) system assessed as absorption coefficient by UV-visible spectrophotometric method. It is filed as physicochemical. Conditions: buffer. The method, boiled down: (§3)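 Electronic absorption spectra recorded by UV-visible spectrophotometry at room temperature. Solvents were chloroform, isopropanol, acetonitrile, DMF, and PBS buffer containing 1% Cremophor EL/1,2-propanediol (10:3, v:v). Chloroform data were referenced to the non-halogenated parent dye.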

Data set [4] concerns HeLa. Put plainly: Induction of apoptosis in human HeLa cells assessed as early apoptotic cells at 200 nM preincubated for 3 hrs followed by 27 J/cm2 light irradiation and measured after 24 hrs by Annexin-V-FITC/propidium iodide staining based flow cytometry (reference value: 0.54%). In kind it is functional. The method, boiled down:
(§4)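 HeLa cells in six-well plates were exposed to compound for 3 h, irradiated (λ > 590 nm), and incubated 24 h at 37 °C. Cells were then harvested, washed with PBS, and stained with annexin V-FITC/PI for 20 min at room temperature before immediate flow cytometry. Untreated, unirradiated cells served as control.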
Background: Flow cytometry measures light scatter and fluorescence of single cells or particles in a stream.

The subject of data set [5] is HeLa. Put plainly: Induction of reactive oxygen species generation in human HeLa cells at 2.5 uM incubated for 3 hrs prior to H2DCFDA addition for 20 mins followed by 54 J/cm2 light irradiation by microplate reader analysis relative to dark treated cells. It is filed as functional. The method, boiled down: (§5)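 HeLa cells were exposed to 0.004, 0.02, 0.10, 0.5 or 2.5 μM for 3 h, washed, and loaded with H2DCFDA 10 μM in PBS for 20 min at 37 °C. After washing, cells in PBS were irradiated with 54 J/cm² (λ > 590 nm) or kept dark. Fluorescence was read by confocal microscopy and by plate reader (ex 485/em 538 nm).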

Data set [6] is described as follows: Drug uptake in endoplasmic reticulum of human HeLa cells at 5 uM incubated for 2 hrs under dark condition by ER tracker green dye based laser confocal microscopic analysis. In kind it is ADME, subcellular. The method, boiled down: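 HeLa cells adhered overnight on glass-bottom dishes and were loaded with 5 μM compound in the dark for 2 h. After PBS washes, cells were stained with Mito-Tracker Green FM 250 nM for 30 min, Lyso-Tracker Green 160 nM for 30 min, or ER-Tracker Green 2 μM for 45 min. Confocal imaging: trackers excited at 488 nm, collected 500–560 nm; compound excited at 633 nm, collected 650–740 nm.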

Data set [7] is described as follows: Induction of singlet oxygen generation in PBS containing 1% Cremophor EL/1,2-propanediol (10:3, v:v) system assessed as relative rate of DPBF degradation to MB at 1 uM irradiated with 90 mW/cm2 halogen light. In kind it is functional. The method, boiled down: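 Singlet oxygen generation measured with 1,3-diphenylisobenzofuran (DPBF) as scavenger. The decrease in DPBF absorbance at 411 nm was monitored over time during light irradiation, and the photodegradation rate was calculated.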

Data set [8] can be described thus: Stability of the compound in PBS containing 1% Cremophor EL/1,2-propanediol (10:3, v:v) system assessed as compound degradation under dark condition. In kind it is physicochemical. The following applies: buffer.
Data set [9] relates to HeLa. Put plainly: Induction of apoptosis in human HeLa cells assessed as viable cells at 200 nM preincubated for 3 hrs followed by 54 J/cm2 light irradiation and measured after 24 hrs by Annexin-V-FITC/propidium iodide staining based flow cytometry (reference value: 90.74%). It is filed as functional. The following applies: light or radiation study, read-out: Activity. The method, boiled down:
as §4

Data set [10] can be described thus: Absorption property of the compound in isopropanol assessed as absorption coefficient by UV-visible spectrophotometric method. It is filed as physicochemical. The method, boiled down: as §3
Data set [11] in a line: Dark toxicity in human MCF7 cells assessed as reduction in cell viability after 3 hrs by MTT assay. In kind it is cell-based.
Data set [12] can be described thus: Dark toxicity in human SW480 cells assessed as reduction in cell viability after 3 hrs by MTT assay. In kind it is cell-based.
The test system of data set [13] is HeLa. Put plainly: Induction of apoptosis in human HeLa cells assessed as early apoptotic cells at 40 nM preincubated for 3 hrs followed by 54 J/cm2 light irradiation and measured after 24 hrs by Annexin-V-FITC/propidium iodide staining based flow cytometry (reference value: 0.54%). In kind it is functional. The method, boiled down:
as §4

A short description of data set [14]: Drug uptake in Balb/c nu/nu mouse xenografted with human HeLa cells at 2 mg/kg, iv measured over 10 hrs by fluorescence imaging analysis. In kind it is ADME, organism-based. The following applies: in vivo. The method, boiled down: as §2
In general terms: Xenograft models place foreign cells or tissue in a host animal.

In the next data set the test system is MCF7. Kind of data set: Phototoxicity against human MCF7 cells assessed as reduction in cell viability preincubated for 3 hrs followed by 54 J/cm2 light irradiation and measured after 24 hrs by MTT assay. It is filed as functional, cell-based. The following applies: MCF7, light or radiation study. The method, boiled down:
as §1

In data set [15] the test system is HeLa. Put plainly: Induction of reactive oxygen species generation in human HeLa cells incubated for 3 hrs prior to H2DCFDA addition for 20 mins followed by 54 J/cm2 light irradiation by confocal scanning microscopic analysis. It is filed as functional, cell-based. The method, boiled down:
as §5

In data set [16] the test system is HeLa. Put plainly: Antitumor activity against human HeLa cells xenografted in Balb/c nu/nu mouse assessed as tumor growth inhibition at 2 mg/kg, iv pretreated for 15 mins followed by 54 J/cm2 light irradiation for 10 mins and measured after 24 days. It is filed as functional, organism-based. The method, boiled down:
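Female Balb/c nu/nu mice with subcutaneous HeLa tumors (5×10^6 cells) reaching 80–100 mm³ on day 7 were randomized, n = 5 per group. Mice received 2 mg/kg by tail vein, or saline for controls. After 15 min the tumor was irradiated once with 54 J/cm² (75 W halogen lamp, >590 nm filter, 90 mW/cm², 10 min), unanaesthetized. Calipers every other day; V = 0.5×L×W²; body weight tracked.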

Data set [17] is described as follows: Drug uptake in human HeLa cells xenografted Balb/c nu/nu mouse tumor at 2 mg/kg, iv measured after 3 hrs by fluorescence imaging analysis. In kind it is ADME, organism-based, Neoplasm. Conditions: in vivo. The method, boiled down:
as §2

Data set [18] deals with HeLa. Put plainly: Induction of apoptosis in human HeLa cells assessed as late apoptotic cells at 40 nM preincubated for 3 hrs followed by 54 J/cm2 light irradiation and measured after 24 hrs by Annexin-V-FITC/propidium iodide staining based flow cytometry (reference value: 5.92%). In kind it is functional. The method, boiled down:
as §4

Take `COc1ccc(C2=[N+]3C(=Nc4c(-c5ccccc5)cc(-c5ccc(OC)cc5)n4[B-]3(F)F)C(c3ccccc3)=C2I)cc1`: the IC50 (in general, the concentration that inhibits the measured activity by half) came to 0.086 µM in the data set with SW480 and 0.1 µM with MCF7. The Drug uptake result in data set [1] is “Active”; in data set [2], “Active”; in data set [6], “Active”; in [14], “Not Active”; in data set [17] it was “Active”. Also, the Activity was 34000 M⁻¹ cm⁻¹ in data set [3]; 20.46% in the data set on HeLa [4]; 59300 M⁻¹ cm⁻¹ in data set [10]; 10.68% with HeLa [13]; “Dose-dependent effect” in the data set on HeLa [15]; 10.31% in the data set with HeLa [18]. For the same compound, the results for the “fold change (FC)” value (with HeLa [5]; in data set [7]) were 77 and 2.4, respectively. The Stabilty entry in [8] is reported as “Unstable”. In the data set on HeLa [9], the viability at 0.2 µM is 8.15%. Further, the concentration for half-maximal inhibition (IC50) at 3 h in data set [11] and in data set [12] was above 50 µM in each case. The TGI entry in the data set with HeLa [16] is “Active”.
